Results from ChEMBL document CHEMBL2169742, “Design, synthesis, and biological evaluation of novel transrepression-selective liver X receptor (LXR) ligands with 5,11-dihydro-5-methyl-11-methylene-6H-dibenz[b,e]azepin-6-one skeleton” (J Med Chem, 2012).
Active and inactive are the calls of the source. No cut-off for these calls is given here.

How the values were obtained:
[1] = target: T1, Oxysterols receptor LXR-beta (Homo sapiens, UniProt P55055); experiment: Transactivational antagonist activity at human LXRbeta transfected in HEK293 cells expressing CMX-Gal4N assessed as inhibition of T1317-induced luciferase activity after 16 hrs by reporter gene assay; format: functional, cell-based
T1 sequence (P55055 whole entry): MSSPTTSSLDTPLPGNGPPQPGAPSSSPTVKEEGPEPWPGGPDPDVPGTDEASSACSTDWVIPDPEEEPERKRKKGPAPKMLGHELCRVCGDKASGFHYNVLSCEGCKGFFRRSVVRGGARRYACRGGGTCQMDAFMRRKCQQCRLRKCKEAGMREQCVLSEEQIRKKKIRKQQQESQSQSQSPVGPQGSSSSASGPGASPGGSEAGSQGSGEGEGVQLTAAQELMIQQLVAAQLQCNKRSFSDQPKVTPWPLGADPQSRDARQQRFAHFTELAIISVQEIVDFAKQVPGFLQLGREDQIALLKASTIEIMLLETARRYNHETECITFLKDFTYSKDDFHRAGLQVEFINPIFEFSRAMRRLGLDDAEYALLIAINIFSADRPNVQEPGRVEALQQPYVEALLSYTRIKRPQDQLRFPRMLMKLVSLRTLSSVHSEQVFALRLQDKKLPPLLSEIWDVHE

[2] = target: T2, Oxysterols receptor LXR-alpha (Homo sapiens, UniProt Q13133); experiment: Transactivational agonist activity at human LXRalpha transfected in HEK293 cells expressing CMX-Gal4N assessed as luciferase activity at 30 uM after 16 hrs by reporter gene assay; format: cell-based; conditions: hek293, 16 h
T2 sequence (Q13133 whole entry): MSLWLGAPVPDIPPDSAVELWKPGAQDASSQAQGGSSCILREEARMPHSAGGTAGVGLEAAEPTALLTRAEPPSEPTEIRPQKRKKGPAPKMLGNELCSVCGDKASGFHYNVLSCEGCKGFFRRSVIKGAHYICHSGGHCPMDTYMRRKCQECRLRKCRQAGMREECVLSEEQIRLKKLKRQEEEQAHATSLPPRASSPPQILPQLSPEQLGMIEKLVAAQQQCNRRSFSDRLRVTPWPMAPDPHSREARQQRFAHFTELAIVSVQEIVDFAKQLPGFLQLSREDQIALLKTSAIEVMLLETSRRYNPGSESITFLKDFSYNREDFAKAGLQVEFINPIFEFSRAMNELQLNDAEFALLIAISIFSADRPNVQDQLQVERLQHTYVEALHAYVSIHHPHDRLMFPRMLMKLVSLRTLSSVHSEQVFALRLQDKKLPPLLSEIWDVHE

[3] = target: T1, Oxysterols receptor LXR-beta; experiment: Transactivational agonist activity at human LXRbeta transfected in HEK293 cells expressing CMX-Gal4N assessed as luciferase activity at 30 uM after 16 hrs by reporter gene assay; format: cell-based; conditions: hek293, 16 h
[4] = target: T2, Oxysterols receptor LXR-alpha; experiment: Transactivational antagonist activity at human LXRalpha transfected in HEK293 cells expressing CMX-Gal4N assessed as inhibition of T1317-induced luciferase activity after 16 hrs by reporter gene assay; format: functional, cell-based
[5] = target: Liver X receptor (Homo sapiens) (UniProt Q13133+P55055); experiment: Transrepressional activity at LXR in human TPA-activated THP1 cells assessed as inhibition of LPS-induced IL6 production at 30 uM incubated for 6 hrs prior to LPS-challenge measured after 18 hrs by ELISA; format: cell-based; conditions: THP-1
How it was run: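 THP-1 cells were differentiated with 10 nM TPA for 48 h, then replated at 3 × 10⁴/well. They were pretreated with sample for 6 h before LPS (100 ng/mL). Supernatant IL-6 was measured by ELISA after 18 h.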

[6] = target: T1, Oxysterols receptor LXR-beta; experiment: Transactivational agonist activity at human LXRbeta transfected in HEK293 cells expressing CMX-Gal4N assessed as luciferase activity after 16 hrs by reporter gene assay relative to N-(4-(1,1,1,3,3,3-hexafluoro-2-hydroxypropan-2-yl)phenyl)-N-methylbenzamide; format: cell-based; conditions: read-out: Efficacy
[7] = target: T1, Oxysterols receptor LXR-beta; experiment: Transactivational agonist activity at human LXRbeta transfected in HEK293 cells expressing CMX-Gal4N assessed as luciferase activity after 16 hrs by reporter gene assay; format: cell-based
How it was run: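 Gal4-hLXRα or Gal4-hLXRβ chimera (15 ng) cotransfected with tk-MH100×4-luc reporter (50 ng) and CMX-β-gal (10 ng) into HEK293 cells by calcium phosphate. Luciferase was normalized to β-gal, in triplicate.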

[8] = target: T2, Oxysterols receptor LXR-alpha; experiment: Transactivational agonist activity at human LXRalpha transfected in HEK293 cells expressing CMX-Gal4N assessed as luciferase activity after 16 hrs by reporter gene assay; format: cell-based
[9] = target: T2, Oxysterols receptor LXR-alpha; experiment: Transactivational agonist activity at human LXRalpha transfected in HEK293 cells expressing CMX-Gal4N assessed as luciferase activity after 16 hrs by reporter gene assay relative to N-(4-(1,1,1,3,3,3-hexafluoro-2-hydroxypropan-2-yl)phenyl)-N-methylbenzamide; format: cell-based; conditions: read-out: Efficacy
[10] = target: T3, Oxysterols receptor LXR-alpha (Homo sapiens) (UniProt Q13133); experiment: Binding affinity to human GST-tagged LXRalpha expressed in Escherichia coli BL21(DE3) at 1 uM after 1 hr by fluorescence polarization assay
T3 sequence (whole entry): T2 sequence (Q13133 whole entry)
How it was run: (§1)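 Fluorescence polarization binding: full-length GST-hLXRα or GST was expressed in E. coli Rosetta(DE3) (0.4 mM IPTG, 15 °C, 24 h) and purified on glutathione resin. Protein dilutions, or 1 μM protein with competitor, were incubated with fluorescent probe 23 (1 μM) for 1 h at 0 °C. Buffer was 50 mM Tris-HCl, 10 mM reduced glutathione, pH 8.0; excitation 400 nm, emission 500 nm.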

[11] = Binding affinity to GST at 1 uM after 1 hr by fluorescence polarization assay; how it was run: as §1
[12] = target: T3, Oxysterols receptor LXR-alpha (Homo sapiens); experiment: Transactivational antagonist activity at human LXRalpha transfected in HEK293 cells coexpressing CMX-Gal4N-SMRT assessed as SMRT recruitment after 16 hrs by reporter gene assay; format: functional, cell-based
How it was run: (§2)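 Mammalian two-hybrid in HEK293 cells by calcium phosphate cotransfection: CMX-VP16N-hLXRα, Gal4N-fused SRC1, DRIP205, NCoR or SMRT (15 ng), tk-MH100×4-luc (50 ng) and CMX-β-gal (10 ng). Compound or DMSO added 8 h after transfection for 16 h. Luciferase was normalized to β-galactosidase, in triplicate.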

[13] = target: T2, Oxysterols receptor LXR-alpha; experiment: Transactivational agonist activity at human LXRalpha transfected in HEK293 cells coexpressing CMX-Gal4N-DRIP205 assessed as DRIP205 recruitment at 10 uM after 16 hrs by mammalian two-hybrid assay; format: cell-based; conditions: hek293, 16 h; how it was run: as §2
[14] = target: T3, Oxysterols receptor LXR-alpha (Homo sapiens); experiment: Transactivational antagonist activity at human LXRalpha transfected in HEK293 cells coexpressing CMX-Gal4N-NCoR assessed as NCoR recruitment after 16 hrs by reporter gene assay; format: functional, cell-based; how it was run: as §2
[15] = tested on: Peritoneal macrophage cell; experiment: Inhibition of LPS-induced IL-6 production in LXRalpha,LXRbeta-deficient C57BL/6J mouse peritoneal macrophages at 10 uM incubated for 6 hrs prior to LPS-challenge measured after 18 hrs by ELISA; format: functional, cell-based
How it was run: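 Thioglycollate-elicited peritoneal macrophages came from 8–10-week LXRα/β-null mice on C57BL/6J background, harvested 4 days post-injection. They were adhered, rested 24 h and plated at 2 × 10⁵/well, then pretreated with compound 6 h before LPS 10 ng/mL. Supernatant mIL-6 was measured by ELISA after 18 h; means ± SE of ≥3 independent measurements, ANOVA.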

[16] = target: T2, Oxysterols receptor LXR-alpha; experiment: Transactivational agonist activity at human LXRalpha transfected in HEK293 cells coexpressing CMX-Gal4N-SRC1 assessed as SRC1 recruitment at 10 uM after 16 hrs by mammalian two-hybrid assay; format: cell-based; conditions: hek293, 16 h; how it was run: as §2
[17] = target: T4, Oxysterols receptor LXR-beta (Homo sapiens) (UniProt P55055); experiment: Transactivational antagonist activity at human LXRbeta transfected in HEK293 cells expressing CMX-Gal4N assessed as inhibition of T1317-induced luciferase activity at 30 uM after 16 hrs by reporter gene assay; format: functional, cell-based
T4 sequence (whole entry): T1 sequence (P55055 whole entry)
How it was run: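 Gal4-hLXRα or Gal4-hLXRβ chimera (15 ng) cotransfected with tk-MH100×4-luc reporter (50 ng) and CMX-β-gal (10 ng) into HEK293 cells by calcium phosphate. From 8 h post-transfection, cells got compound (0.1–30 μM) or DMSO for 16 h. Luciferase was normalized to β-gal, in triplicate.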

Row | SMILES | IC50 [1] [µM] | Activity [2] | Activity [3] | IC50 [4] [µM] | also measured
1 | C=C1c2ccccc2C(=O)N(C)c2ccc(CCCCCC)cc21 | > 10 | Not Active | Not Active | > 10 | 
2 | C=C1c2ccccc2C(=O)N(C)c2ccc(N)cc21 | 27 | Not Active | Not Active | 19 | 
3 | C=C1c2ccccc2C(=O)N(C)c2ccc(CCCCCCCCCCCC)cc21 | > 30 | Not Active | Not Active | > 30 | inhibition [5]: inactive
4 | C=C1c2ccccc2C(=O)N(C)c2ccc(CO)cc21 | > 10 | Not Active | Not Active | > 10 | 
5 | C=C1c2ccc(-c3ccc(CC(=O)O)cc3)cc2C(=O)N(C)c2ccc(CC)cc21 | 15 | Not Active | Not Active | 2.2 | 
6 | C=C1c2ccccc2C(=O)N(C)c2ccc(C(=O)O)cc21 | 26 | Not Active | Not Active | 14 | 
7 | C=C1c2ccc(-c3ccc(C(=O)O)cc3)cc2C(=O)N(C)c2ccc(CC)cc21 | 9.5 | Not Active | Not Active | 1.3 | inhibition [5]: inactive
8 | CN1C(=O)c2ccccc2CCc2cc(C(O)(C(F)(F)F)C(F)(F)F)ccc21 |  |  |  |  | Emax [6]: 108%; EC50 [7]: 0.26 µM; EC50 [8]: 0.91 µM; Emax [9]: 117%
9 | C=C1c2ccccc2C(=O)N(C)c2ccc(C(C)=O)cc21 | 7.5 | Not Active | Not Active | 4.9 | 
10 | C=C1c2ccc(-c3cccc(C(=O)O)c3)cc2C(=O)N(C)c2ccc(CC)cc21 | > 30 | Not Active | Not Active | > 30 | inhibition [5]: inactive
11 | CN1C(=O)c2ccccc2Oc2cc(C(O)(C(F)(F)F)C(F)(F)F)ccc21 |  |  |  |  | Emax [6]: 49%; EC50 [7]: 2.7 µM; EC50 [8]: 4.2 µM; Emax [9]: 12%
12 | C=C1c2ccccc2C(=O)N(C)c2ccccc21 | > 10 |  |  | > 10 | inhibition [5]: inactive
13 | CN(C(=O)c1ccccc1)c1ccc(C(O)(C(F)(F)F)C(F)(F)F)cc1 |  |  |  |  | Emax [6]: 100%; EC50 [7]: 0.18 µM; EC50 [8]: 0.63 µM; Emax [9]: 100%
14 | COc1ccc(CCc2ccc(N3C(=O)c4ccc(N(C)C)cc4C3=O)cc2)cc1 |  |  |  |  | Activity [10]: Active; Activity [11]: inactive
15 | C=C1c2ccccc2C(=O)N(C)c2ccc(C)cc21 | > 10 | Not Active | Not Active | > 10 | 
16 | [CH2-]c1c2ccccc2c(=O)[n+](C)c2ccc([N+](=O)[O-])cc12 | 13 | Not Active | Not Active | 6.1 | 
17 | C=C1c2ccccc2C(=O)N(C)c2ccc(C(C)(C)C)cc21 | > 10 | Not Active | Not Active | 5.4 | Activity [12]: Dose-dependent effect; Activity [13]: Toxic; Activity [14]: Dose-dependent effect; inhibition [15]: inactive; Activity [16]: Toxic
18 | C=C1c2ccccc2C(=O)N(C)c2ccc(C(C)C)cc21 | > 10 | Not Active | Not Active | 1.7 | 
19 | Cn1c(=O)c2ccccc2c2cc(C(O)(C(F)(F)F)C(F)(F)F)ccc21 |  | Not Active | Not Active | 4.1 | inhibition [17]: inactive; inhibition [5]: inactive
20 | C=C1c2ccc(-c3cccc(CC(=O)O)c3)cc2C(=O)N(C)c2ccc(CC)cc21 | 27 | Not Active | Not Active | 21 | 
